Active and inactive are the calls of the source. The rule behind the calls is not given here.
Tests used:
[1] = Half life in rat; format: ADME, organism-based; conditions: in vivo
[2] = test system: Mus musculus; assay: Toxicity in mouse medulloblastoma allograft model assessed as adverse effects at 80 mg/kg, po bid for 3 weeks; format: organism-based; design: dose 80 mg/kg, route oral; conditions: in vivo, 504 h
Summary of the method: (§1)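 Primary mouse medulloblastoma allograft, subcutaneous. Mice randomized when tumors averaged 400 mm³. Oral dosing for 3 weeks, bid at 40, 80, 120 or 160 mg/kg, or 80 mg/kg qd. Compound given as a suspension in 0.24% SDS/0.5% Methocel, with a BID vehicle control. Tumor volume tracked over days; body weight, physical signs and mortality monitored.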

[3] = Half life in dog; format: ADME, organism-based, Canis lupus familiaris; conditions: in vivo
[4] = test system: Mus musculus; assay: Inhibition of Shh pathway in mouse medulloblastoma allograft model assessed as reduction in tumor Gli-1 mRNA expression at 80 mg/kg, po administered as single dose; format: functional, organism-based; design: dose 80 mg/kg; conditions: TDE = time-dependent effect
Summary of the method: (§2)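 Tumor-bearing medulloblastoma mice given a single oral 80 mg/kg dose. Tumor biopsies taken at timepoints up to 24 h; Hh-pathway inhibition measured as reduction of Gli-1 mRNA.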

[5] = target: T1, Protein smoothened (Homo sapiens, UniProt Q99835); assay: Displacement of BODIPY-cyclopamine from human Smo expressed in HEK293 cells in presence of 20% normal human serum; format: cell-based
T1 sequence (Q99835 whole entry): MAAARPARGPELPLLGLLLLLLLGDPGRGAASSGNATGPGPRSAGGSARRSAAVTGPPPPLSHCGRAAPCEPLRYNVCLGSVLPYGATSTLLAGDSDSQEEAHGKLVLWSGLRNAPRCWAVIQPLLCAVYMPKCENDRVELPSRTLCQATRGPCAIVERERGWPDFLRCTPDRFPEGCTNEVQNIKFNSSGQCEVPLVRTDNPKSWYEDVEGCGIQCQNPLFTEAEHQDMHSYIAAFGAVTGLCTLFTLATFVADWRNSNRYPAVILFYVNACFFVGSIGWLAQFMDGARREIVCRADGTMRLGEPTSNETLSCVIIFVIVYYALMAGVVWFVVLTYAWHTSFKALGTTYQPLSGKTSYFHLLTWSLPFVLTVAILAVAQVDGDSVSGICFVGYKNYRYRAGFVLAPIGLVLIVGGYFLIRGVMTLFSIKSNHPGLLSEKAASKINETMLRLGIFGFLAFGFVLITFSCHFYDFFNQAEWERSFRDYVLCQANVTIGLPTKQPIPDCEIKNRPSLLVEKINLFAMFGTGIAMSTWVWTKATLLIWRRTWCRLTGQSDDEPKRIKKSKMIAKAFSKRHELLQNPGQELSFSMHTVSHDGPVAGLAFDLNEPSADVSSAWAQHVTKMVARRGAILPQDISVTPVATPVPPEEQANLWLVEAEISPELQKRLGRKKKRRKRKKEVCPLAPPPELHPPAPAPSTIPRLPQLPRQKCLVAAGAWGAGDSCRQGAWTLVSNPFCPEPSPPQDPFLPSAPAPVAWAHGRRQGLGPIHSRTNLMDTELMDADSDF
Summary of the method: (§3)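 Competition binding: displacement of fluorescently labeled bodipy-cyclopamine from recombinant human Smo expressed in HEK-293 cells. Run in 2% fetal calf serum and, separately, in 20% normal human serum. IC50 values are means of at least five experiments.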

[6] = Inhibition of Voltage-gated sodium channel at 30 uM
[7] = target: Cytochrome P450 3A4 (Homo sapiens, UniProt P08684); assay: Inhibition of CYP3A4; format: ADME
Sequence of Cytochrome P450 3A4 (P08684 whole entry): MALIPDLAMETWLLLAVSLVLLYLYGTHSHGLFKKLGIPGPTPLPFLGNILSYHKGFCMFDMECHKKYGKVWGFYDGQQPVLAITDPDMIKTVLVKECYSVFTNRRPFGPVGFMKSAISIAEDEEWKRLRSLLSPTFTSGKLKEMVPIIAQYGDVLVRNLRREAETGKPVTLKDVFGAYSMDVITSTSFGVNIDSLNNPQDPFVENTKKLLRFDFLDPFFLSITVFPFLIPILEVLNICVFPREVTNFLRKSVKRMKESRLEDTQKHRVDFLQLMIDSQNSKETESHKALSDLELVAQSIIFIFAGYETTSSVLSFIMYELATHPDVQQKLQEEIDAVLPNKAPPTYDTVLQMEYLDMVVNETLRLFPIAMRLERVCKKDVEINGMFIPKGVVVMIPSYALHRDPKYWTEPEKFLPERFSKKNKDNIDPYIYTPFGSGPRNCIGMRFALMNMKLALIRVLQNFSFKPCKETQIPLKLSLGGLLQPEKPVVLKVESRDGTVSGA

[8] = test system: Mus musculus; assay: Toxicity in mouse medulloblastoma allograft model assessed as adverse effects at 40 mg/kg, po bid for 3 weeks; format: organism-based; design: dose 40 mg/kg, route oral; conditions: in vivo, 504 h; summary of the method: as §1
[9] = Cmax in iv dosed dog; format: ADME, organism-based, Canis lupus familiaris; design: route intravenous; conditions: in vivo
[10] = test system: Mus musculus; assay: Toxicity in mouse medulloblastoma allograft model assessed as adverse effects at 120 mg/kg, po bid for 3 weeks; format: organism-based; design: dose 120 mg/kg, route oral; conditions: in vivo, 504 h; summary of the method: as §1
[11] = target: hERG (KCNH2) (Homo sapiens, UniProt Q12809); assay: Inhibition of human ERG at 30 uM
Sequence of hERG (KCNH2) (Q12809 whole entry): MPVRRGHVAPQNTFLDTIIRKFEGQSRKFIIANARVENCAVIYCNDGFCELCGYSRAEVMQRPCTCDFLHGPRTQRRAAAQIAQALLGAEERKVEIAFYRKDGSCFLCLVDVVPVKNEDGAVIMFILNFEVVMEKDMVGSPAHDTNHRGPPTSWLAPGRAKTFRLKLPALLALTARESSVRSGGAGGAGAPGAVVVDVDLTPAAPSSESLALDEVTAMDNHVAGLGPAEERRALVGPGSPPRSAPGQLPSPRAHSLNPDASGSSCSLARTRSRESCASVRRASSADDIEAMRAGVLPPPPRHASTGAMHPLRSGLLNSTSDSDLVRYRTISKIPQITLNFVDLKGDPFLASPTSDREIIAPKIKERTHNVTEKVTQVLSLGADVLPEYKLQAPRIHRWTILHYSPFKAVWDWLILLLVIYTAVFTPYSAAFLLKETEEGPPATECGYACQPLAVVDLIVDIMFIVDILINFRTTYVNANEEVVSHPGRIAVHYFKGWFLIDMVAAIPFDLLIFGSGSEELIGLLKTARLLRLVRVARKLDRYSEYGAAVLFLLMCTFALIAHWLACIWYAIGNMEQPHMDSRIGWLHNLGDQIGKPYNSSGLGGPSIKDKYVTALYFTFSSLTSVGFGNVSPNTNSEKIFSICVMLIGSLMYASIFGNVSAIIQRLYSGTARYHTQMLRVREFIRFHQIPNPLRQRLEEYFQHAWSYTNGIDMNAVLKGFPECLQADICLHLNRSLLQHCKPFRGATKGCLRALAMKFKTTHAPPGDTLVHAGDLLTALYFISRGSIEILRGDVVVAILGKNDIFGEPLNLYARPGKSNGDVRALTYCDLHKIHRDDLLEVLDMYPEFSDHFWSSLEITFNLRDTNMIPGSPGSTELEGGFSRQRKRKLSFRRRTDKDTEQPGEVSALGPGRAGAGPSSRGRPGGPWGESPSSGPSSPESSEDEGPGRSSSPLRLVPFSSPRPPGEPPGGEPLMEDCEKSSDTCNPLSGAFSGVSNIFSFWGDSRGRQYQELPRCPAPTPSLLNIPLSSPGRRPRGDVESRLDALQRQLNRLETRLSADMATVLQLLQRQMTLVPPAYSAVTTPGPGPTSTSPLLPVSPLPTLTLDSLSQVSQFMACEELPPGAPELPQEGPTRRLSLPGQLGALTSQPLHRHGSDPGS

[12] = target: Cytochrome P450 2D6 (Homo sapiens, UniProt P10635); assay: Inhibition of CYP2D6; format: ADME
Sequence of Cytochrome P450 2D6 (P10635 whole entry): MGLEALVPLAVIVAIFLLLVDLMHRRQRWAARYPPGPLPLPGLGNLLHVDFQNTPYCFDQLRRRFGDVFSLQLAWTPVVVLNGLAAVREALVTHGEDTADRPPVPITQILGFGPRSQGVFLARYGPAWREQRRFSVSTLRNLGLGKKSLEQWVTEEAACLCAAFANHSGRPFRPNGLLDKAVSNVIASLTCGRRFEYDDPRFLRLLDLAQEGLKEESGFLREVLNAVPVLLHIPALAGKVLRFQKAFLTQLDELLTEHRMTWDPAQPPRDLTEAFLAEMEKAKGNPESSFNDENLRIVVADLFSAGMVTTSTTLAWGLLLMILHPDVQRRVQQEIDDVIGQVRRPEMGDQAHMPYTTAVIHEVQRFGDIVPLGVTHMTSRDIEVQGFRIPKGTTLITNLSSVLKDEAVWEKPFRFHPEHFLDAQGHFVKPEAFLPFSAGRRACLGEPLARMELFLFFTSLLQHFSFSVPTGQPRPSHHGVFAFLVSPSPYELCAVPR

[13] = test system: Mus musculus; assay: Inhibition of Shh pathway in mouse medulloblastoma allograft model assessed as reduction in tumor Gli-1 mRNA expression at 80 mg/kg, po administered as single dose measured after 4 hrs; format: functional; summary of the method: as §2
[14] = Oral bioavailability in rat; format: ADME, organism-based; conditions: in vivo
[15] = test system: Mus musculus; assay: Toxicity in mouse medulloblastoma allograft model assessed as adverse effects at 80 mg/kg, po qd for 3 weeks; format: organism-based; design: dose 80 mg/kg, route oral; conditions: in vivo, 504 h; summary of the method: as §1
[16] = species on record: Rattus norvegicus; assay: Clearance in rat; format: ADME, organism-based; conditions: in vivo
[17] = species on record: Canis familiaris; assay: Clearance in dog; format: ADME, organism-based, Canis lupus familiaris; conditions: in vivo
[18] = test system: Mus musculus; assay: Inhibition of Shh pathway in mouse medulloblastoma allograft model assessed as reduction in tumor Gli-1 mRNA expression at 80 mg/kg, po administered as single dose measured after 6 hrs; format: functional; summary of the method: as §2
[19] = test system: Mus musculus; assay: Inhibition of Shh pathway in mouse medulloblastoma allograft model assessed as reduction in tumor Gli-1 mRNA expression at 80 mg/kg, po administered as single dose measured after 8 hrs; format: functional; summary of the method: as §2
[20] = test system: Canis familiaris; assay: Toxicity in iv dosed vagotomized dog assessed as change in hemodynamic parameters; format: organism-based, Canis lupus familiaris; conditions: in vivo
[21] = Oral bioavailability in dog; format: ADME, organism-based, Canis lupus familiaris; conditions: in vivo
[22] = Volume of distribution at steady state in dog; format: ADME, organism-based, Canis lupus familiaris; conditions: in vivo, read-out: Vdss
[23] = target: T1, Protein smoothened; assay: Displacement of BODIPY-cyclopamine from human Smo expressed in HEK293 cells in presence of 2% fetal calf serum; format: cell-based; summary of the method: as §3
[24] = target: Cytochrome P450 2C9 (Homo sapiens, UniProt P11712); assay: Inhibition of CYP2C9; format: ADME
Sequence of Cytochrome P450 2C9 (P11712 whole entry): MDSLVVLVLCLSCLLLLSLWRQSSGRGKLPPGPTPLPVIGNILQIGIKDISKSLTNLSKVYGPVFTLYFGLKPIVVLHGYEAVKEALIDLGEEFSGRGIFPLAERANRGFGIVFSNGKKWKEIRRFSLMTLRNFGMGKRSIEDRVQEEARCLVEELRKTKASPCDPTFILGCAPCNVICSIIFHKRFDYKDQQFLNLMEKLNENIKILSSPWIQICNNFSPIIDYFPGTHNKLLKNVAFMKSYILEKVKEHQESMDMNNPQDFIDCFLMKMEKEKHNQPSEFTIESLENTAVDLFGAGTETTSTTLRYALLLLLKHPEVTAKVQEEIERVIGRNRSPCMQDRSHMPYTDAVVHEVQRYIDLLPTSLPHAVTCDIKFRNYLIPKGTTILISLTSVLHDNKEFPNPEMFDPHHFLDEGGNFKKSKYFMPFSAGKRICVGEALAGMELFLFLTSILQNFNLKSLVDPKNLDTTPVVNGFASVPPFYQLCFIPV

[25] = Volume of distribution at steady state in rat; format: ADME, organism-based; conditions: in vivo, read-out: Vdss
[26] = test system: Canis familiaris; assay: Toxicity in iv dosed vagotomized dog assessed as change in cardiovascular parameters; format: organism-based, Canis lupus familiaris, Heart; conditions: in vivo
[27] = test system: Mus musculus; assay: Toxicity in mouse medulloblastoma allograft model assessed as adverse effects at 160 mg/kg, po bid for 3 weeks; format: organism-based; design: dose 160 mg/kg, route oral; conditions: in vivo, 504 h; summary of the method: as §1
[28] = Plasma protein binding in human assessed as unbound fraction; format: ADME, cell-free
[29] = test system: Mus musculus; assay: Toxicity in mouse medulloblastoma allograft model assessed as visible physical signs at 40 mg/kg, po bid for 3 weeks; format: organism-based; design: dose 40 mg/kg, route oral; conditions: in vivo, 504 h
Summary of the method: (§4)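 Primary mouse medulloblastoma allografts grown subcutaneously; mice were randomized once tumors averaged 400 mm³. The compound was given orally as a suspension in 0.24% SDS/0.5% Methocel, either bid for 3 weeks or 80 mg/kg qd. Tolerability was monitored by body-weight loss, visible physical signs and mortality.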

[30] = test system: Mus musculus; assay: Toxicity in mouse medulloblastoma allograft model assessed as mortality at 120 mg/kg, po bid for 3 weeks; format: organism-based; design: dose 120 mg/kg, route oral; conditions: in vivo, 504 h; summary of the method: as §4
[31] = AUC in mouse at 40 mg/kg, po; format: ADME, organism-based; design: dose 40 mg/kg, route oral; conditions: plasma
[32] = test system: Medulloblastoma cell; assay: Antitumor activity against primary mouse medulloblastoma allograft model assessed as tumor growth inhibition at 80 mg/kg, po qd for 3 weeks; format: functional, organism-based; design: dose 80 mg/kg; summary of the method: as §1
[33] = test system: Mus musculus; assay: Toxicity in mouse medulloblastoma allograft model assessed as body weight loss at 160 mg/kg, po bid for 3 weeks; format: organism-based; design: dose 160 mg/kg, route oral; conditions: in vivo, 504 h; summary of the method: as §1
[34] = test system: Medulloblastoma cell; assay: Antitumor activity against primary mouse medulloblastoma allograft model assessed as tumor growth inhibition at 160 mg/kg, po bid for 3 weeks; format: functional, organism-based; design: dose 160 mg/kg; summary of the method: as §1
[35] = test system: Mus musculus; assay: Toxicity in mouse medulloblastoma allograft model assessed as mortality at 160 mg/kg, po bid for 3 weeks; format: organism-based; design: dose 160 mg/kg, route oral; conditions: in vivo, 504 h; summary of the method: as §4
[36] = test system: Mus musculus; assay: Toxicity in mouse medulloblastoma allograft model assessed as body weight loss at 80 mg/kg, po qd for 3 weeks; format: organism-based; design: dose 80 mg/kg, route oral; conditions: in vivo, 504 h; summary of the method: as §1
[37] = test system: Medulloblastoma cell; assay: Antitumor activity against primary mouse medulloblastoma allograft model assessed as tumor growth inhibition at 120 mg/kg, po bid for 3 weeks; format: functional, organism-based; design: dose 120 mg/kg; summary of the method: as §1
[38] = test system: Medulloblastoma cell; assay: Antitumor activity against primary mouse medulloblastoma allograft model assessed as tumor growth inhibition at 80 mg/kg, po bid for 3 weeks; format: functional, organism-based; design: dose 80 mg/kg; summary of the method: as §1
[39] = test system: Mus musculus; assay: Toxicity in mouse medulloblastoma allograft model assessed as mortality at 40 mg/kg, po bid for 3 weeks; format: organism-based; design: dose 40 mg/kg, route oral; conditions: in vivo, 504 h; summary of the method: as §4
[40] = test system: Mus musculus; assay: Toxicity in mouse medulloblastoma allograft model assessed as body weight loss at 120 mg/kg, po bid for 3 weeks; format: organism-based; design: dose 120 mg/kg, route oral; conditions: in vivo, 504 h; summary of the method: as §1
[41] = AUC in mouse at 80 mg/kg, po; format: ADME, organism-based; design: dose 80 mg/kg, route oral; conditions: plasma
[42] = test system: Mus musculus; assay: Toxicity in mouse medulloblastoma allograft model assessed as body weight loss at 40 mg/kg, po bid for 3 weeks; format: organism-based; design: dose 40 mg/kg, route oral; conditions: in vivo, 504 h; summary of the method: as §1
[43] = test system: Mus musculus; assay: Toxicity in mouse medulloblastoma allograft model assessed as visible physical signs at 80 mg/kg, po bid for 3 weeks; format: organism-based; design: dose 80 mg/kg, route oral; conditions: in vivo, 504 h; summary of the method: as §4
[44] = test system: Mus musculus; assay: Toxicity in mouse medulloblastoma allograft model assessed as body weight loss at 80 mg/kg, po bid for 3 weeks; format: organism-based; design: dose 80 mg/kg, route oral; conditions: in vivo, 504 h; summary of the method: as §1
[45] = test system: Mus musculus; assay: Toxicity in mouse medulloblastoma allograft model assessed as visible physical signs at 80 mg/kg, po qd for 3 weeks; format: organism-based; design: dose 80 mg/kg, route oral; conditions: in vivo, 504 h; summary of the method: as §4
[46] = test system: Mus musculus; assay: Toxicity in mouse medulloblastoma allograft model assessed as mortality at 80 mg/kg, po bid for 3 weeks; format: organism-based; design: dose 80 mg/kg, route oral; conditions: in vivo, 504 h; summary of the method: as §4
[47] = test system: Mus musculus; assay: Toxicity in mouse medulloblastoma allograft model assessed as mortality at 80 mg/kg, po qd for 3 weeks; format: organism-based; design: dose 80 mg/kg, route oral; conditions: in vivo, 504 h; summary of the method: as §4
[48] = test system: Medulloblastoma cell; assay: Antitumor activity against primary mouse medulloblastoma allograft model assessed as tumor growth inhibition at 40 mg/kg, po bid for 3 weeks; format: functional, organism-based; design: dose 40 mg/kg; summary of the method: as §1
[49] = test system: Mus musculus; assay: Toxicity in mouse medulloblastoma allograft model assessed as visible physical signs at 160 mg/kg, po bid for 3 weeks; format: organism-based; design: dose 160 mg/kg, route oral; conditions: in vivo, 504 h; summary of the method: as §4
[50] = test system: Mus musculus; assay: Inhibition of Shh pathway in mouse medulloblastoma allograft model assessed as reduction in tumor Gli-1 mRNA expression at 80 mg/kg, po administered as single dose measured after 4 to 12 hrs; format: functional; summary of the method: as §2
[51] = test system: Mus musculus; assay: Toxicity in mouse medulloblastoma allograft model assessed as visible physical signs at 120 mg/kg, po bid for 3 weeks; format: organism-based; design: dose 120 mg/kg, route oral; conditions: in vivo, 504 h; summary of the method: as §4
[52] = AUC in mouse at 160 mg/kg, po; format: ADME, organism-based; design: dose 160 mg/kg, route oral; conditions: plasma

C[C@@]12CN(C(=O)Nc3ccnn3-c3ccccc3)CCN1C(=O)N([C@H]1C[C@@H]1c1ccccc1)C2=O
half-life [1]: 5.1 h
Activity [2]: Non-toxic
half-life [3]: 1.1 h
inhibition [4]: tde
IC50 [5]: 22 nM
inhibition [6]: 45%
IC50 [7]: > 40000 nM
Activity [8]: Non-toxic
Cmax [9]: 16 µM
Activity [10]: Non-toxic
inhibition at 30 µM [11]: 27%
IC50 [12]: > 40000 nM
inhibition in vivo at 80 mg/kg [13]: 77%
bioavailability [14]: 40%
Activity [15]: Non-toxic
clearance [16]: 22 mL/min/kg
clearance [17]: 22 mL/min/kg
inhibition in vivo at 80 mg/kg [18]: > 85%
inhibition in vivo at 80 mg/kg [19]: > 85%
Activity [20]: Non-toxic
bioavailability [21]: 52%
Vd [22]: 2 L/kg
IC50 [23]: 13 nM
IC50 [24]: > 40000 nM
Vd [25]: 2.9 L/kg
Activity [26]: Non-toxic
Activity [27]: Non-toxic

O=C(Nc1ccnn1-c1ccccc1)N1CCN2C(=O)N([C@H]3C[C@@H]3c3ccccc3)C(=O)[C@@H]2C1
fraction unbound [28]: 0.17
half-life [1]: 1.3 h
Activity [29]: Non-toxic
half-life [3]: 2.5 h
Activity [30]: Non-toxic
AUC [31]: 6.4 µM·h
growth inhibition (GI) [32]: Active
Activity [33]: < 10%
growth inhibition (GI) [34]: Active
IC50 [5]: 18 nM
Activity [35]: Non-toxic
Activity [36]: < 10%
growth inhibition (GI) [37]: Active
growth inhibition (GI) [38]: Active
Activity [39]: Non-toxic
Activity [40]: < 10%
AUC [41]: 15 µM·h
bioavailability [14]: 88%
Activity [42]: < 10%
clearance [16]: 43 mL/min/kg
clearance [17]: 5.5 mL/min/kg
Activity [43]: Non-toxic
Activity [44]: < 10%
bioavailability [21]: 82%
Activity [45]: Non-toxic
Vd [22]: 1 L/kg
Activity [46]: Non-toxic
Activity [47]: Non-toxic
IC50 [23]: 15 nM
growth inhibition (GI) [48]: Active
Activity [49]: Non-toxic
Vd [25]: 2.9 L/kg
inhibition in vivo at 80 mg/kg [50]: > 80%
Activity [51]: Non-toxic
AUC [52]: 24 µM·h

From ChEMBL document CHEMBL1811786, “Identification of MK-5710 ((8aS)-8a-methyl-1,3-dioxo-2-[(1S,2R)-2-phenylcyclo- propyl]-N-(1-phenyl-1H-pyrazol-5-yl)hexahydro-imidazo[1,5-a]pyrazine-7(1H)-carboxamide), a potent smoothened antagonist for use in Hedgehog pathway dependent malignancies, part 2” (Bioorg Med Chem Lett, 2011)
